The list is not random: actives were taken first. Their share in the collection is about 3.7%.
AHR activator: activates the human aryl hydrocarbon receptor. activation, % at 5 µM. AHR-responsive luciferase reporter cells, luminescence. P35869. 320,000 tested, 2.5% active; in the data active = activation above about 47%
Target sequence (P35869 whole entry, looked up): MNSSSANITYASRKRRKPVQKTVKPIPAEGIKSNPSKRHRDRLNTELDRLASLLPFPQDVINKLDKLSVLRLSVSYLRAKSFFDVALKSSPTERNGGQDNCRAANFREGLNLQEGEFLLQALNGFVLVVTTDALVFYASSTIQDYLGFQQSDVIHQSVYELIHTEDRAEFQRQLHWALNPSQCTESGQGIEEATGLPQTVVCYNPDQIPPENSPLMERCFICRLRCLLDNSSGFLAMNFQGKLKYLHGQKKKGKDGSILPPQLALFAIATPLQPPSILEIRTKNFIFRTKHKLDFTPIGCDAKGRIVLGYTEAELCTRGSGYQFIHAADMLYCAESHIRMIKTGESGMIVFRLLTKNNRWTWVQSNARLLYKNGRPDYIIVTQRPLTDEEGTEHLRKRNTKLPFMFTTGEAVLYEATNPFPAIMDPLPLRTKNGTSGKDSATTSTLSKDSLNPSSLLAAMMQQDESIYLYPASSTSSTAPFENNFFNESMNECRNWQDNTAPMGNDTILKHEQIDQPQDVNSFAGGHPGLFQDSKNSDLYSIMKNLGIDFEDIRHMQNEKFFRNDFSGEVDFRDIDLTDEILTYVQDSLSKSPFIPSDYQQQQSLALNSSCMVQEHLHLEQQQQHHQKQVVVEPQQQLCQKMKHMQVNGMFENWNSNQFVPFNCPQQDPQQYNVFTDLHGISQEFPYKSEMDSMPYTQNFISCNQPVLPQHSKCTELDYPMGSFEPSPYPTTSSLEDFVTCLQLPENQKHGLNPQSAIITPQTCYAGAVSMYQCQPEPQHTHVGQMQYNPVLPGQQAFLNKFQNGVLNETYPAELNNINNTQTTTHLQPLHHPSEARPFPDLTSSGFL
SR-BI DiI inh: mouse SR-BI HDL lipid transfer inhibition; Q61009; 320,000 tested, 0.96% active; ldlA[mSR-BI] CHO cells, DiI-HDL uptake fluorescence, 3 h; inhibition, % at 12.5 µM;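 active = mean replicate inhibition of at least 70% and a set share of replicates each scoring 70 or more; inconclusive = meets just one of the two criteria; inactive = fails both criteria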
SR-BI DiI-HDL act: SR-BI HDL lipid transfer activation | activation, % at 12.5 µM | CHO ldlA[mSR-BI] cells, DiI-HDL uptake fluorescence, 3 h; 100 = double the neutral-control signal | 320,000 tested, 0.096% active;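 active = mean replicate activation of at least 60% and every replicate at or above 60%; inconclusive = mean or all-replicate condition met, but not both; inactive = mean below 60% and not all replicates reaching 60%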
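System: CHO ldlA[mSR-BI] cells / Medium: HEPES-buffered (25 mM, pH 7.4) F12 plus 0.5% BSA / Probe or stimulus: labelled HDL, 10 µg/mL / Doses: single compound concentration, delivered by pin transfer / Schedule: 3 h, 37 °C / Measured by: DiI fluorescence, bottom read / Measure: cell-associated DiI fluorescence as measure of HDL uptake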
GASC-1 inh: human JMJD2C demethylase inhibition | Q9H3R0 | GST-JMJD2C(1-420) H3K9me3 demethylation, DELFIA europium | inhibition, % at 2.35 µM | 330,000 tested, 0.069% active | AID 2099;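 active = more than half of a compound's replicate wells show inhibition beyond 50%, single wells judged on their own value; inconclusive = some, but no more than half, of replicates pass 50% inhibition; inactive = no replicate passes 50% inhibition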;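 note: signal counts dimethyl H3K9 product captured on neutravidin plate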
FXN GAA850 act: increases GAA850 frataxin promoter reporter activity; HEK293 lucGAA850 FXN promoter luciferase reporter, 24 h; percent of 10 µM SAHA response; 360,000 tested, 0.56% active; activation, % at 6 µM; AID 540364;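 active = activation above the average of all compounds screened plus 3 SD, cutoff fixed separately per campaign, cut at about 7.5% in these data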
GAA30 counter: counter-screen for GAA850 frataxin promoter activators: GAA30 promoter activation; AID 588350; activation, % at 6 µM; shares compounds with FXN GAA850 act; HEK293 lucGAA30 FXN promoter luciferase, 24 h; DMSO = 0%, 5 µM ipriflavone = 100%; 1,900 tested, 66% active;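 active = mean activation above the mean of solvent-only control wells plus 3 SD, cut at about 22% in these data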;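 note: counterscreen of GAA850 promoter hits where activity marks nonselective or luminescence artifacts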
FXN GAA850 conf: GAA850 FXN promoter activation confirmation. shares compounds with FXN GAA850 act. HEK293 lucGAA850 FXN promoter luciferase reporter, 24 h; 100% = activation by SAHA. activation, % at 6 µM. 1,900 tested, 86% active;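 active = mean activation above a set limit taken from the primary screen, cut at about 8% in these data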
Large screens that a line does not name were inactive (follow-up assays come after a bar, where shown).

Cc1ccc2nc(/C(C#N)=C\c3ccc([N+](=O)[O-])o3)[nH]c2c1	FXN GAA850 act 8.1 | GAA30 counter inactive | FXN GAA850 conf inactive
O=C(NCCN1CCOCC1)c1cc(Cl)ccc1Cl	none (no result: AHR activator)
c1csc(CSc2nc3ccccc3s2)c1	FXN GAA850 act 7.7 | GAA30 counter 121.6 | FXN GAA850 conf 38.9
Oc1ccc(-c2csc(Nc3ccccn3)n2)cc1O	FXN GAA850 act 12.6 | GAA30 counter 96.1 | FXN GAA850 conf 55.6
COc1cc(Nc2nc3ccccc3n3nnnc23)cc(OC)c1OC	FXN GAA850 act 16.7 | GAA30 counter 33.1 | FXN GAA850 conf 9.5
COc1ccc(C2=NN(C(=O)COC(=O)c3ccc(S(C)(=O)=O)c([N+](=O)[O-])c3)C(c3ccco3)C2)cc1 (stereo not given)	FXN GAA850 act 12.8 | GAA30 counter inactive | FXN GAA850 conf 18.8
c1ccc(-c2cn3ccccc3n2)cc1	none (no result: AHR activator, GASC-1 inh)
CCSCc1nnc(SCC(=O)Nc2cccc(C(C)=O)c2)n1C	none
O=C(c1cc(-c2ccc(Cl)cc2)on1)N1CCCCCC1	none
C(=N\Nc1nc2ccccc2[nH]1)/c1c[nH]c2ccccc12	AHR activator 107.8, FXN GAA850 act 9.8 | GAA30 counter 128.8 | FXN GAA850 conf 43.5
COC(=O)c1c(NC(=O)Cc2cccs2)sc(C(=O)N2CCCCC2)c1C	FXN GAA850 act 9.2 | GAA30 counter inactive | FXN GAA850 conf 9.3
Cc1ccc2c(c1)[C@H]1[C@H](CO2)[C@H](c2ccccc2)[C@]2(C)C(=O)N(Cc3ccccc3)CC(=O)N12	FXN GAA850 act 9.0 (no result: GASC-1 inh) | GAA30 counter inactive | FXN GAA850 conf 10.7
Cc1cccc(C)c1NC(=O)CN(C)C(=O)Cc1cccc(C(F)(F)F)c1	none (no result: SR-BI DiI inh, SR-BI DiI-HDL act)
CCCCOc1ccc(-c2cn3ccccc3n2)cc1[N+](=O)[O-]	none
CC/C(=C\C1CCCCC1)C(NP(=O)(c1ccccc1)c1ccccc1)c1ccccc1 (stereo not given)	FXN GAA850 act 13 | GAA30 counter 30 | FXN GAA850 conf 19
CC1CN(c2cc(=O)n(-c3ccccc3)c(=O)[nH]2)CC(C)O1 (stereo not given)	FXN GAA850 act 8.1 | GAA30 counter inactive | FXN GAA850 conf inactive
COc1ccc(C(C(=O)NC2CCCCC2)N(C(=O)c2ccco2)c2ccccc2C(C)=O)cc1OC (stereo not given)	none (no result: SR-BI DiI inh, SR-BI DiI-HDL act)
O=C(NCc1ccco1)c1ccc(Cn2c(=O)c3sccc3n(Cc3cccc(F)c3)c2=O)cc1	FXN GAA850 act 18 | GAA30 counter 25 | FXN GAA850 conf 13
COCC(C)NC(=O)NC1(C(F)(F)F)Oc2ccc(Cl)cc2O1 (stereo not given)	FXN GAA850 act 10 | GAA30 counter inactive | FXN GAA850 conf 18
CN(c1nc2nonc2nc1NC1CC1)C1CCOC1 (stereo not given)	none
CC(=O)c1sc(N/N=C\c2ccccc2O)nc1C	none
CCOC(=O)Cc1csc(NC(=O)NC2(C(F)(F)F)Oc3ccc(Cl)cc3O2)n1 (stereo not given)	FXN GAA850 act 8.5 | GAA30 counter 44 | FXN GAA850 conf 17
CCOc1ccc2c(c1)c(N=Nc1cccc(C(=O)O)c1)c(O)n2C	FXN GAA850 act 8.8 | GAA30 counter 107 | FXN GAA850 conf 38
CCN(CC)S(=O)(=O)c1cc(NC(=O)CSCc2c(C)noc2C)ccc1C	FXN GAA850 act 8.4 | GAA30 counter inactive | FXN GAA850 conf 8.2
Fc1ccc(CSc2ncnc3scc(-c4ccccc4)c23)cc1	FXN GAA850 act 8.9 | GAA30 counter 22.1 | FXN GAA850 conf 13.7
Cn1cc(CN2CCC(C(O)c3cccs3)CC2)c(-c2cccc(Cl)c2)n1 (stereo not given)	none
CN1CCN(c2ccccc2NC(=O)c2cccc([N+](=O)[O-])c2)CC1	none
NC1=C(c2ccccc2)C(=O)NC1=O	none
CCOc1ccc(-c2cn3ccccc3n2)cc1[N+](=O)[O-]	FXN GAA850 act 9.2 | GAA30 counter 120.7 | FXN GAA850 conf 39.6
COc1cccc(N/C(N)=N/c2nc(C(F)(F)F)cc(C(F)(F)F)n2)c1	none
O=C(Nc1ccccc1N1CCOCC1)c1cc2c(s1)CCCCC2	none
Cc1ncc(CN2CCN(CCc3ccccc3)C(CCO)C2)s1 (stereo not given)	none
Cc1cccc(Nc2nc(-c3ccc(O)c(O)c3)cs2)n1	none
COc1ccc(NC(=O)c2oc3ccccc3c2NC(=O)C2CCCO2)cc1OC (stereo not given)	none
CC(Oc1ccc(Br)cc1)C(=O)Nc1ccc(S(=O)(=O)N(C)C2CCN(C)CC2)cc1 (stereo not given)	none
CCC(=O)Nc1cc2c(cc1Cl)-c1ccccc1C2	FXN GAA850 act 8.4 (no result: AHR activator, GASC-1 inh) | GAA30 counter 85.5 | FXN GAA850 conf 30.7
Fc1ccc(N2CCN(c3cnc4ccccc4n3)CC2)cc1	FXN GAA850 act 7.9 | GAA30 counter 106.1 | FXN GAA850 conf 41.4
CCC/C=C/c1ccc(CN2C(C(C)C)C(=O)N(Cc3cn(CC4CCCCC4)nn3)CCS2(=O)=O)cc1 (stereo not given)	FXN GAA850 act 7.9 (no result: AHR activator, SR-BI DiI inh, SR-BI DiI-HDL act, GASC-1 inh) | GAA30 counter inactive | FXN GAA850 conf inactive
NC(=O)c1ccc(NCCc2ccccc2)c([N+](=O)[O-])c1	none
Clc1ccc(N=C2SCC3CCCCN23)cc1 (stereo not given)	FXN GAA850 act 8.2 | GAA30 counter 98.5 | FXN GAA850 conf 41.8
COc1cccc(-c2cnc3c(NC=O)cc(-c4ccc(N5CCN(C)CC5)cc4)cn23)c1	FXN GAA850 act 8.8 (no result: AHR activator, SR-BI DiI inh, SR-BI DiI-HDL act, GASC-1 inh) | GAA30 counter 83.2 | FXN GAA850 conf 40.0
COc1ccc(-c2cnnc(N/N=C/c3ccc(O)cc3)n2)cc1	FXN GAA850 act 7.6 | GAA30 counter 68 | FXN GAA850 conf 36
Cc1ccc(S(=O)(=O)N2C(=O)CCC2C(=O)O/N=C(\N)c2cccc([N+](=O)[O-])c2)cc1 (stereo not given)	none (no result: SR-BI DiI-HDL act)
N#CC1=C(N)S[C@H](C(=O)C23CC4CC(CC(C4)C2)C3)[C@H]1c1ccncc1	FXN GAA850 act 8.5 | GAA30 counter inactive | FXN GAA850 conf 11.6
COc1cc2c(cc1NC(=O)CCCN1C(=O)CCC1=O)oc1ccccc12	none
O=C(Nc1nc2ccccc2[nH]1)c1ccc(F)cc1	none
COc1cc(C(=O)NCc2nnc(SCC(=O)NC3CCCCC3)o2)cc(OC)c1OC	none
